Source: ChEMBL document CHEMBL1140127, “Enantiomeric propanolamines as selective N-methyl-D-aspartate 2B receptor antagonists” (J Med Chem, 2008)

The molecules below were run against T1, Adrenergic receptor alpha-1 (Rattus norvegicus, UniProt P15823+P23944+P43140) (assay: Displacement of [3H]prazosin from alpha1 adrenergic receptor in rat brain).
T1 sequence (P15823 whole entry): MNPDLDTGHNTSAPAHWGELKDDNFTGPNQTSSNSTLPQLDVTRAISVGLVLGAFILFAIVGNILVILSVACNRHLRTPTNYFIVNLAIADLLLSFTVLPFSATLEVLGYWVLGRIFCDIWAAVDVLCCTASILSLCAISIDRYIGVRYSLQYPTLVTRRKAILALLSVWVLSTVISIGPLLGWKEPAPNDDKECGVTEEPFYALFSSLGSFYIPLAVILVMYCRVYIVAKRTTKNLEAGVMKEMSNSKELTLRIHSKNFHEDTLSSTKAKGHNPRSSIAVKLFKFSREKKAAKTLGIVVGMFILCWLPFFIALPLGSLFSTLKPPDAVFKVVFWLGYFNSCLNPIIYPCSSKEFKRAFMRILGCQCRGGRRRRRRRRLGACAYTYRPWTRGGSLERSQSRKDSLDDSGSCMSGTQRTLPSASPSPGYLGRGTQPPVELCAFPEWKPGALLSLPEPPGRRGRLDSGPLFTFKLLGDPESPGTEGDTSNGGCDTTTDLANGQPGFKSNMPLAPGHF
T1 sequence (P23944 whole entry): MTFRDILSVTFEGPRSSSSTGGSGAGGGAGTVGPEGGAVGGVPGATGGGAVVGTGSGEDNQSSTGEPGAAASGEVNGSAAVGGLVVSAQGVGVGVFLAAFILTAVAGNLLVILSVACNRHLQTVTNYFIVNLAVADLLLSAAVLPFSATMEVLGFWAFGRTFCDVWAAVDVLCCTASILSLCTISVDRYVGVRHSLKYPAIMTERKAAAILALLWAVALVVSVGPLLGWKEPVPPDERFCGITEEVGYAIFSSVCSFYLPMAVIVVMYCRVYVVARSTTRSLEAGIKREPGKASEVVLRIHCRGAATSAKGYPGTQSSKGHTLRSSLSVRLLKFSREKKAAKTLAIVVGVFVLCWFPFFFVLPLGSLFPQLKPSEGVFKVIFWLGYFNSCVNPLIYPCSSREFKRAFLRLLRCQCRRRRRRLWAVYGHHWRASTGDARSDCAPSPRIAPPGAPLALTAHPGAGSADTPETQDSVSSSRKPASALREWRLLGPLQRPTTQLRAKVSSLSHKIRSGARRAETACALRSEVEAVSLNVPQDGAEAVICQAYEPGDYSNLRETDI
T1 sequence (P43140 whole entry): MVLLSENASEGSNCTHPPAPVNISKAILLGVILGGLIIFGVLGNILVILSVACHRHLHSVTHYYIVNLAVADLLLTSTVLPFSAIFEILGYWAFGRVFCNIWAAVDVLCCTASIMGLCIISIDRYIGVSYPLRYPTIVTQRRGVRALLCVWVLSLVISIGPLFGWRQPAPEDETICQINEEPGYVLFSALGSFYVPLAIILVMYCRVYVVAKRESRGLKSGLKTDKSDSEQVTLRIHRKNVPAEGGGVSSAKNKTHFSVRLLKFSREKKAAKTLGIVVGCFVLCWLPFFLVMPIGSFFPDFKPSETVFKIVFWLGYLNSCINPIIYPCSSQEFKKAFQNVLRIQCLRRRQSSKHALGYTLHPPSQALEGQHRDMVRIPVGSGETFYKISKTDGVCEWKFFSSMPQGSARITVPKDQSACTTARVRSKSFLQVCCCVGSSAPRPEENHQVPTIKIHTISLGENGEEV
Type: tissue-based
Method in brief: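 Rat brain membranes; displacement of [3H]-prazosin at 4–6 concentrations, each point in duplicate. IC50 from displacement curves fitted by nonlinear least-squares regression.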

SMILES | IC50 [nM]
CS(=O)(=O)Nc1ccc(OC[C@@H](O)CN(CCc2ccc(Cl)c(Cl)c2)Cc2ccccc2F)cc1 | > 10000
CS(=O)(=O)Nc1ccc(OC[C@@H](O)CN(CCc2ccc(Cl)c(Cl)c2)Cc2ccccc2O)cc1 | > 10000
CS(=O)(=O)Nc1ccc(OC[C@@H](O)CN(CCc2ccc(Cl)c(Cl)c2)Cc2ccc(F)c(F)c2F)cc1 | > 10000
CS(=O)(=O)Nc1ccc(OC[C@@H](O)CNCCc2ccc(Cl)cc2)cc1 | 9500
CN(CCc1ccc(Cl)c(Cl)c1)C[C@H](O)COc1ccc(NS(C)(=O)=O)cc1 | 1400

Each molecule was assayed against Glutamate NMDA receptor; Grin1/Grin2b (Rattus norvegicus, UniProt P35439+Q00960) (assay: Inhibition of rat recombinant NR1/NR2B receptor expressed in Xenopus oocytes assessed as inhibition of glutamate and glycine-induced evoked current by two electrode voltage clamp method).
Type: cell-based, Oocyte

Chain of Glutamate NMDA receptor; Grin1/Grin2b (Q00960 whole entry, other chains not shown): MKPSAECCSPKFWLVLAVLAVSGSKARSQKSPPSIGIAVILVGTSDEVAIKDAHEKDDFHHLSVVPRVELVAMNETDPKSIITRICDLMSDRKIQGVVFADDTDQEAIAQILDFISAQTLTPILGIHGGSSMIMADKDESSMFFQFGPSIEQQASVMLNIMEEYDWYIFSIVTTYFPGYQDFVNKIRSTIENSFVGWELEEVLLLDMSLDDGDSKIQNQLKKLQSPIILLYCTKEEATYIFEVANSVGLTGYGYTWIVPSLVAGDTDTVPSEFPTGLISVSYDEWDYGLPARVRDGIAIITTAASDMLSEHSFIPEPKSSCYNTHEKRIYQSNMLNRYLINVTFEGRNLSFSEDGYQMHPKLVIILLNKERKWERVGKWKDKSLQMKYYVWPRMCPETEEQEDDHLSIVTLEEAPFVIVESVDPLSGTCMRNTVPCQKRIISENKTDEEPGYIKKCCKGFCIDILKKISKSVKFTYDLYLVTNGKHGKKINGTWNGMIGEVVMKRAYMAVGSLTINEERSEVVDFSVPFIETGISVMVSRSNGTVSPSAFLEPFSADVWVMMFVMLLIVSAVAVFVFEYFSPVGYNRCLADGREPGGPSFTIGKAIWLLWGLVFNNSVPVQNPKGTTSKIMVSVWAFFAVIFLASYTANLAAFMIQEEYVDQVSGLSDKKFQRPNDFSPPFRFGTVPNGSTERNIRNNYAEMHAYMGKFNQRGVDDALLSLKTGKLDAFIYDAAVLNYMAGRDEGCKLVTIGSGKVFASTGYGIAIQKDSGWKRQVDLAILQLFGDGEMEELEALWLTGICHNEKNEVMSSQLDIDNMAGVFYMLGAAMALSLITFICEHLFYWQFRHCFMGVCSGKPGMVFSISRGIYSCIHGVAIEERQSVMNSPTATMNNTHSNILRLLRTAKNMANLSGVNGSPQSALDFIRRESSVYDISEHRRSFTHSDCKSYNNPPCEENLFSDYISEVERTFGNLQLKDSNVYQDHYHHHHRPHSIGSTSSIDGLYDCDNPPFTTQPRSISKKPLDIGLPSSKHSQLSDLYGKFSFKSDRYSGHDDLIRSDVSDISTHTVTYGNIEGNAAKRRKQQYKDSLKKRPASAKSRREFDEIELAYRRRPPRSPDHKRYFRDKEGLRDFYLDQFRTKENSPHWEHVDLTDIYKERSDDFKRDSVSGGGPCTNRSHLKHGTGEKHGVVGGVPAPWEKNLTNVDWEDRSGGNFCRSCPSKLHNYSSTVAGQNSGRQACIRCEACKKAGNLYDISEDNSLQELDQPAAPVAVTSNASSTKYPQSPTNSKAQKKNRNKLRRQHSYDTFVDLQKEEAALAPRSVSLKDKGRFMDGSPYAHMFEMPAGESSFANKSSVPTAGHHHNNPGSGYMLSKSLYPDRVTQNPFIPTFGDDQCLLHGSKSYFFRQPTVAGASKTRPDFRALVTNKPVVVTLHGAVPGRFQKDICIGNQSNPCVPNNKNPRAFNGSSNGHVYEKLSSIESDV

SMILES | IC50 [nM]
CS(=O)(=O)Nc1ccc(OC[C@@H](O)CN(CCc2ccc(Cl)c(Cl)c2)Cc2ccccc2F)cc1 | 80
CS(=O)(=O)Nc1ccc(OC[C@@H](O)CN(CCc2ccc(Cl)c(Cl)c2)Cc2ccccc2O)cc1 | 662
O=C(Nc1ccc(OC[C@@H](O)CNCCc2ccc(Cl)c(Cl)c2)cc1)C(Cl)Cl | 12800
C[C@H](NC[C@H](O)COc1ccc(NS(C)(=O)=O)cc1)c1cccc2ccccc12 | 5070
Cc1ccc(CN(CCc2ccc(Cl)c(Cl)c2)C[C@H](O)COc2ccc(NS(C)(=O)=O)cc2)cc1 | 5410
CS(=O)(=O)Nc1ccc(OC[C@@H](O)CN(CCc2ccc(Cl)c(Cl)c2)Cc2ccccc2)cc1 | 177
COc1ccccc1CN(CCc1ccc(Cl)c(Cl)c1)C[C@H](O)COc1ccc(NS(C)(=O)=O)cc1 | 3860
CS(=O)(=O)Nc1ccc(OC[C@@H](O)CN(CCc2ccc(Cl)c(Cl)c2)Cc2ccc(F)c(F)c2F)cc1 | 51
O=[N+]([O-])c1ccc(OC[C@@H](O)CNCCc2ccc(Cl)c(Cl)c2)cc1 | 9380
CS(=O)(=O)Nc1ccc(OC[C@@H](O)CNCCc2ccc3c(c2)OCO3)cc1 | 951
CC(=O)Nc1ccc(OC[C@@H](O)CNCCc2ccc(Cl)c(Cl)c2)cc1 | 4370
CS(=O)(=O)Nc1ccc(OC[C@@H](O)CNCCc2cccc(F)c2)cc1 | 853
CS(=O)(=O)Nc1ccc(OC[C@@H](O)CNCCc2cccc(Cl)c2)cc1 | 628
CCCCN(CCc1ccc(Cl)c(Cl)c1)C[C@@H](O)COc1ccc(NS(C)(=O)=O)cc1 | 1280
CS(=O)(=O)Nc1ccc(OC[C@@H](O)CN(CCc2ccc(Cl)c(Cl)c2)Cc2cccc(F)c2)cc1 | 249
CN(c1ccc(OC[C@@H](O)CNCCc2ccc(Cl)c(Cl)c2)cc1)S(C)(=O)=O | 9910
CS(=O)(=O)Nc1ccc(OC[C@@H](O)CN(CCc2ccc(Cl)c(Cl)c2)Cc2cccnc2)cc1 | 278
CS(=O)(=O)Nc1ccc(OC[C@@H](O)CN(CCc2ccc(Cl)c(Cl)c2)Cc2cccc(O)c2O)cc1 | 1820
CCCCS(=O)(=O)Nc1ccc(OC[C@@H](O)CNCCc2ccc(Cl)c(Cl)c2)cc1 | 6790
CS(=O)(=O)Nc1ccc(OC[C@@H](O)CN(CCc2ccc(Cl)c(Cl)c2)Cc2cccc3c2OCO3)cc1 | 5010
CS(=O)(=O)Nc1ccc(OC[C@H](O)CN(CCc2ccc(Cl)c(Cl)c2)Cc2cccc(O)c2)cc1 | 409
CS(=O)(=O)Nc1ccc(OC[C@@H](O)CNCCc2ccc(F)c(Cl)c2)cc1 | 397
CS(=O)(=O)Nc1cccc(OC[C@@H](O)CNCCc2ccc(Cl)c(Cl)c2)c1 | 530

SMILES | IC50 [nM]
Cc1ccccc1CN(CCc1ccc(Cl)c(Cl)c1)C[C@H](O)COc1ccc(NS(C)(=O)=O)cc1 | 5700
CS(=O)(=O)Nc1ccccc1OC[C@@H](O)CNCCc1ccc(Cl)c(Cl)c1 | 12000
CS(=O)(=O)Nc1ccc(OC[C@@H](O)CNCCc2ccc(Cl)cc2Cl)cc1 | 2320
CS(=O)(=O)Nc1ccc(OC[C@@H](O)CNCCc2ccccc2Cl)cc1 | 429
CS(=O)(=O)Nc1ccc(OC[C@@H](O)CN(CCc2ccc(Cl)c(Cl)c2)Cc2ccccc2[N+](=O)[O-])cc1 | 589
CS(=O)(=O)Nc1ccc(OC[C@@H](O)CN(CCc2ccc(Cl)c(Cl)c2)Cc2c(F)cccc2F)cc1 | 281
CCCCCN(CCc1ccc(Cl)c(Cl)c1)C[C@H](O)COc1ccc(NS(C)(=O)=O)cc1 | 659
CS(=O)(=O)Nc1ccc(OC[C@H](O)CN(CCO)CCc2ccc(Cl)c(Cl)c2)cc1 | 173
CCS(=O)(=O)Nc1ccc(OC[C@@H](O)CNCCc2ccc(Cl)c(Cl)c2)cc1 | 587
COc1cccc(CN(CCc2ccc(Cl)c(Cl)c2)C[C@H](O)COc2ccc(NS(C)(=O)=O)cc2)c1OC | 2790
CS(=O)(=O)Nc1ccc(OC[C@@H](O)CNCCc2ccccc2F)cc1 | 573
CS(=O)(=O)Nc1ccc(OC[C@@H](O)CNCCc2ccc(F)cc2)cc1 | 748
CS(=O)(=O)Nc1ccc(OC[C@@H](O)CN(CCc2ccc(Cl)c(Cl)c2)CC2CCCCC2)cc1 | 9840
O=C(Nc1ccc(OC[C@@H](O)CNCCc2ccc(Cl)c(Cl)c2)cc1)C(Cl)(Cl)Cl | 10600
O=S(=O)(Nc1ccc(OC[C@@H](O)CNCCc2ccc(Cl)c(Cl)c2)cc1)c1ccccc1 | 1450
CS(=O)(=O)Nc1ccc(OC[C@@H](O)CNCCc2cccc(O)c2)cc1 | 4430
CS(=O)(=O)Nc1ccc(OC[C@H](O)CNCCc2ccc(Cl)c(Cl)c2)cc1 | 188
CC(C)N(CCc1ccc(Cl)c(Cl)c1)C[C@H](O)COc1ccc(NS(C)(=O)=O)cc1 | 603
CS(=O)(=O)Nc1ccc(OC[C@@H](O)CNCCc2cc(O)cc(O)c2)cc1 | > 100000
CS(=O)(=O)Nc1ccc(OC[C@@H](O)CNCCc2ccc(O)c(O)c2)cc1 | > 100000
CS(=O)(=O)Nc1ccc(OC[C@@H](O)CNCCc2ccc(Cl)c(Cl)c2)c(F)c1 | 72
CCCS(=O)(=O)Nc1ccc(OC[C@@H](O)CNCCc2ccc(Cl)c(Cl)c2)cc1 | 6100
CCCN(CCc1ccc(Cl)c(Cl)c1)C[C@H](O)COc1ccc(NS(C)(=O)=O)cc1 | 635

SMILES | IC50 [nM]
Cc1cc(OC[C@@H](O)CNCCc2ccc(Cl)c(Cl)c2)ccc1NS(C)(=O)=O | 687
CS(=O)(=O)Nc1ccc(OC[C@@H](O)CN(CCc2ccc(Cl)c(Cl)c2)Cc2ccccc2C(F)(F)F)cc1 | 3720
CS(=O)(=O)Nc1ccc(OC[C@@H](O)CNCCc2ccc(Cl)cc2)cc1 | 101
CS(=O)(=O)Nc1ccc(OC[C@H](O)CN(CCc2ccc(Cl)c(Cl)c2)Cc2ccccc2O)cc1 | 433
CS(=O)(=O)Nc1ccc(OC[C@@H](O)CN(CCc2ccc(Cl)c(Cl)c2)CCc2ccccc2O)cc1 | 755
CS(=O)(=O)Nc1ccc(OC[C@@H](O)CN(CCc2ccc(Cl)c(Cl)c2)Cc2ccccc2Br)cc1 | 38
CS(=O)(=O)Nc1ccc(OC[C@@H](O)CN(CCc2ccccc2)CCc2ccc(Cl)c(Cl)c2)cc1 | 3510
CS(=O)(=O)Nc1ccc(OC[C@@H](O)CN(CCc2ccc(Cl)c(Cl)c2)Cc2ccccc2Cl)cc1 | 479
CN(CCc1ccc(Cl)c(Cl)c1)C[C@H](O)COc1ccc(NS(C)(=O)=O)cc1 | 130
COc1cccc(OC)c1CN(CCc1ccc(Cl)c(Cl)c1)C[C@H](O)COc1ccc(NS(C)(=O)=O)cc1 | 11900
CS(=O)(=O)Nc1ccc(OC[C@@H](O)CN(CCc2ccc(Cl)c(Cl)c2)Cc2ccc(O)cc2O)cc1 | 146
CS(=O)(=O)Nc1ccc(OC[C@@H](O)CNCCc2ccccc2O)cc1 | 2000
CS(=O)(=O)Nc1ccc(OC[C@@H](O)CNCCc2ccc(O)cc2)cc1 | 7240
CS(=O)(=O)Nc1ccc(OC[C@@H](O)CNCCc2ccc(Cl)c(Cl)c2)cc1F | 427
CC(=O)Oc1ccccc1CN(CCc1ccc(Cl)c(Cl)c1)C[C@H](O)COc1ccc(NS(C)(=O)=O)cc1 | 500
CS(=O)(=O)Nc1ccc(OC[C@@H](O)CN(CCc2ccc(Cl)c(Cl)c2)Cc2c(F)c(F)c(F)c(F)c2F)cc1 | 524
CS(=O)(=O)Nc1ccc(OC[C@@H](O)CN(CCc2ccc(Cl)c(Cl)c2)Cc2ccc(O)cc2)cc1 | 113
CS(=O)(=O)Nc1ccc(OC[C@@H](O)CNCCc2ccc([N+](=O)[O-])cc2)cc1 | 1140
CS(=O)(=O)Nc1ccc(OC[C@@H](O)CN(CCc2ccc(Cl)c(Cl)c2)Cc2ccc(F)cc2)cc1 | 275
CS(=O)(=O)Nc1ccc(OC[C@@H](O)CN(CCc2ccc(Cl)c(Cl)c2)Cc2nccs2)cc1 | 3580
CN(CCc1ccc(Cl)c(Cl)c1)C[C@@H](O)COc1ccc(NS(C)(=O)=O)cc1 | 253
